The source of these data is ChEMBL document CHEMBL3232782, “1,2,3,4,8,9,10,11-octahydrobenzo[j]phenanthridine-7,12-diones as new leads against Mycobacterium tuberculosis” (J Med Chem, 2014).

Holding throughout (type): functional
For test [1], the system named is Mycobacterium tuberculosis. Nature of the test: Antimycobacterial activity against multidrug-resistant Mycobacterium tuberculosis LAM-1 assessed as bacterial growth index at 0.50 uM measured on day 6 by BACTEC MGIT 960TB method relative to control. Put shortly: (§1)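 MDR LAM-1, resistant to INH, RIF, rifabutin and prothionamide, was precultured in BACTEC MGIT vials to GI 300. It was inoculated with compound dilutions made from 1 mg/mL DMSO stocks in 7H9-OADC. Growth index was recorded daily. Day-6 GI was compared with an untreated culture diluted 100-fold (C/100) to set the critical 99% inhibitory concentration. Controls: INH 0.1 μM; moxifloxacin 1.14 μM.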

Test [2] relates to Mycobacterium tuberculosis. Nature of the test: Antimycobacterial activity against multidrug-resistant Mycobacterium tuberculosis LAM-1 assessed as bacterial growth index at 2.5 uM measured on day 6 by BACTEC MGIT 960TB method relative to control. Summed up:
as §1

Test [3] has as its system Mycobacterium tuberculosis. Description: Antimycobacterial activity against multidrug-resistant Mycobacterium tuberculosis LAM-1 assessed as bacterial growth index at 0.25 uM measured on day 6 by BACTEC MGIT 960TB method relative to control. Put shortly:
as §1

SMILES strings stand for the structures.

As for `CC(C)(C)C1CCc2ncc3c(c2C1)C(=O)C1=C(C3=O)C2CCC1C2` (stereo unspecified), the Growth_index in test [1] stood at 1982; in test [2], 537.

With `CCOC(=O)C1CCc2ncc3c(c2C1)C(=O)C1=C(C3=O)C2CCC1C2` (stereo unspecified), the Growth_index turned out to be 367 in test [1] and 1970 in test [3].

With `CCOC(=O)C1CCc2ncc3c(c2C1)C(=O)C1=C(C3=O)C2CCC1CC2` (stereo unspecified), the Growth_index in test [1] is on record as 638; in test [3] it was 2382.
